For series [1], the system named is Mus musculus. Nature of the series: Anti-osteoporotic activity in ovariectomized postmenopausal Balb/c mouse model assessed as femur bone breaking strength by measuring stiffness at 1 mg/kg, po qd via gavage for 6 weeks by micro CT-scan analysis (reference value: 34.3 +/- 1.84 N/mm). It is filed as functional. The gist of the method: (§1)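 Female Balb/c mice, 8 weeks old, ovariectomized, 6 weeks osteopenia development, then 1.0 mg/kg/day or gum acacia vehicle by oral gavage once daily for 6 weeks (sham, OVx and treated groups). Bones collected after sacrifice for micro-CT of trabecular microarchitecture (BV/TV, Tb.N, Tb.Th, Tb.Sp, SMI) and biomechanical testing of femur and vertebrae (energy, stiffness); mean ± SE versus OVx.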

Series [2] in a line: Induction of osteoblast differentiation in mouse calvarial cells assessed as increase in BMP2 mRNA expression at 1 pM after 24 hrs by qRT-PCR method relative to control. Format: functional, Calvarial cell. The essentials:
(§2)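 Mouse calvarial osteoblasts exposed to 1 pM for 24 h; BMP2, RunX2 and COL1 mRNA by quantitative PCR with GAPDH as internal control. Mean ± SE of three independent experiments versus untreated cells.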

The subject of series [3] is Mus musculus. Nature of the series: Estrogenic effect in uterine of ovariectomized postmenopausal Balb/c mouse model assessed as total uterine area at 1 mg/kg, po qd via gavage for 6 weeks (reference value: 837.2 +/- 36.09 um2). The conditions noted are these: in vivo, 1008 h. Format: ADME, organism-based.
Series [4] has as its system Calvarial cell. Nature of the series: Induction of mineralization in mouse calvarial cells assessed as calcium nodule formation at Emax incubated for 12 days by alizarin red-S staining based spectrophotometric method. It is filed as functional. The gist of the method:
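Primary mouse calvarial osteoblasts treated with or without compound for 12 days, fixed in 4% formaldehyde, stained with alizarin red-S, and the stain extracted and quantified by the acetic acid method.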

Series [5] relates to Mus musculus. Nature of the series: Anti-osteoporotic activity in ovariectomized postmenopausal Balb/c mouse model assessed as improvement in micro-artchitectural parameter in vertebrae by measuring structural model index at 1 mg/kg, po qd via gavage for 6 weeks by micro CT-scan analysis (reference value: 1.78 +/- 0.08). Format: functional. The gist of the method:
as §1

Series [6] has as its system Mus musculus. The experiment in a line: Anti-osteoporotic activity in ovariectomized postmenopausal Balb/c mouse model assessed as decrease in TRAP mRNA expression at 1 mg/kg, po qd via gavage for 6 weeks by RT-PCR method. Format: functional, organism-based. The gist of the method:
(§3)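 Eight-week-old female Balb/c mice, ovariectomized and left 6 weeks for osteopenia to develop; groups sham+vehicle, OVx+vehicle, OVx+1.0 mg/kg/day, dosed once daily by oral gavage for 6 weeks in gum acacia/distilled water vehicle. Mice kept at 21°C, 12 h light/dark, chow and water ad libitum. Femoral bone mRNA or serum measured after sacrifice; mean ± SE versus OVx group.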

The nature of series [7]: Induction of mineralization in mouse calvarial cells assessed as increase in COL1 mRNA expression at 1 pM after 24 hrs by qRT-PCR method relative to control. Format: functional, Calvarial cell. The essentials:
as §2

The test system of series [8] is Mus musculus. The experiment in a line: Anti-osteoporotic activity in ovariectomized postmenopausal Balb/c mouse model assessed as induction of femur bone marrow cell mineralization at 1 mg/kg, po qd via gavage for 6 weeks measured on day 21 post dose by alizarin red-S staining based assay relative to control. Format: functional. The essentials: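 Ovariectomized 8-week-old female Balb/c mice given 1.0 mg/kg/day orally by gavage for 6 weeks; bone marrow cells then cultured ex vivo. ALP activity read at 405 nm; mineralized nodules stained with Alizarin Red at day 21 of culture. Mean ± SE versus OVx group.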

The subject of series [9] is Mus musculus. The experiment in a line: Anti-osteoporotic activity in ovariectomized postmenopausal Balb/c mouse model assessed as improvement in micro-artchitectural parameter in tibia by measuring structural model index at 1 mg/kg, po qd via gavage for 6 weeks by micro CT-scan analysis (reference value: 2.32 +/- 0.08). It is filed as functional. The essentials:
as §1

Series [10] deals with Mus musculus. Nature of the series: Osteogenic activity in Balb/c mouse drill-hole fracture model assessed as increase in Sox9 mRNA level at 1 mg/kg, po qd via gavage for 21 days by RT-PCR method.
The test system of series [11] is Mus musculus. The experiment in a line: Estrogenic effect in uterine of ovariectomized postmenopausal Balb/c mouse model assessed as luminal area at 1 mg/kg, po qd via gavage for 6 weeks (reference value: 57.5 +/- 1.19 um2). It is filed as ADME, organism-based. The conditions noted are these: in vivo, 1008 h.
Series [12] concerns Mus musculus. The experiment in a line: Osteogenic activity in Balb/c mouse drill-hole fracture model assessed as increase in BMP4 mRNA level at 1 mg/kg, po qd via gavage for 21 days by RT-PCR method.
Series [13] deals with Mus musculus. Nature of the series: In vivo induction of osteogenesis in Balb/c mouse assessed as increase in bone formation rate in calvaria at 0.1 to 1 mg/kg/day, sc over calvarial surface for 5 consecutive days by fluorochromes tetracycline and calcein labeling based histomorphometric analysis. It is filed as functional, organism-based. The gist of the method:
(§4)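 Three-week-old Balb/c mice (3 per group) injected subcutaneously over the calvarial surface daily for 5 consecutive days at 0.1, 0.5, 1 and 5 mg/kg/day. Calvaria fixed in 4% formaldehyde, paraffin-embedded, H&E-stained; tetracycline and calcein (20 mg/kg each, ip) given for MAR/BFR histomorphometry; calvarial mRNA by RT-PCR. Mean ± SE, three independent experiments, versus untreated.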

In series [14] the test system is Mus musculus. Nature of the series: In vivo induction of osteogenesis in Balb/c mouse assessed as increase in Runx2 mRNA level in calvaria at 1 mg/kg/day, sc over calvarial surface for 5 consecutive days by RT-PCR method relative to control. Format: functional. The essentials: as §4
In series [15] the test system is Mus musculus. The experiment in a line: Osteogenic activity in Balb/c mouse drill-hole fracture model assessed as trabecular thickness at 1 mg/kg, po qd via gavage for 21 days by micro-CT method (reference value: 0.111 +/- 0.006 millimeter).
Series [16] concerns Mus musculus. The experiment in a line: In vivo induction of osteogenesis in Balb/c mouse assessed as increase in mineral appositional rate in calvaria at 0.1 to 1 mg/kg/day, sc over calvarial surface for 5 consecutive days by fluorochromes tetracycline and calcein labeling based histomorphometric analysis. It is filed as functional, organism-based. The essentials:
as §4

In series [17] the test system is Mus musculus. Nature of the series: Decrease in osteocalcin level in serum of ovariectomized postmenopausal Balb/c mouse model at 1 mg/kg, po qd via gavage for 6 weeks by ELISA. Format: functional, organism-based. The gist of the method: as §3
In series [18] the test system is Mus musculus. Nature of the series: Osteogenic activity in Balb/c mouse drill-hole fracture model assessed as increase in OCN mRNA level at 1 mg/kg, po qd via gavage for 21 days by RT-PCR method relative to control.
Series [19] relates to Mus musculus. The experiment in a line: Anti-osteoporotic activity in ovariectomized postmenopausal Balb/c mouse model assessed as increase in Osx gene expression in femur bone at 1 mg/kg, po qd via gavage for 6 weeks by RT-PCR method. Format: functional, organism-based. The essentials:
as §3

Series [20] relates to Mus musculus. Nature of the series: Anti-osteoporotic activity in ovariectomized postmenopausal Balb/c mouse model assessed as mineral apposition rate at 1 mg/kg, po qd via gavage for 6 weeks by fluorochromes tetracycline and calcein labeling based histomorphometric analysis (reference value: 0.099 +/- 0.01 umeter/day). Format: functional.
Series [21] relates to Mus musculus. The experiment in a line: Anti-osteoporotic activity in ovariectomized postmenopausal Balb/c mouse model assessed as increase in RunX2 gene expression in femur bone at 1 mg/kg, po qd via gavage for 6 weeks by RT-PCR method. Format: functional, organism-based. The essentials: as §3
Series [22] deals with Mus musculus. Nature of the series: Osteogenic activity in Balb/c mouse drill-hole fracture model assessed as increase in COL1 mRNA level at 1 mg/kg, po qd via gavage for 21 days by RT-PCR method relative to control.

The source made the active and inactive calls. No cut-off for these calls is given here.

`COc1cc2oc(=O)cc(-c3ccccc3)c2cc1OCCCCCN1CCN(C)CC1`: the Activity in series [1] was 53.55 N/mm; in series [3], 958.6 um2; in series [8], 50%; in [11], 75.75 um2; in series [15] it was 0.166 mm; in series [20], 0.177 micrometer/day. The “fold change (FC)” value in [2] is recorded as 2; in series [7] it was 6; in series [14] it was 4; in [18] it was 6; in series [22] it was 6. In addition, the outcome in [4], in series [6], in series [10], in series [12], in series [13] and in series [16] was Active. Moreover, the outcome in [17], in series [19] and in series [21] was Active. The results for the Activity_index in [5] and in series [9] were 1.07 and 1.84, respectively.
